Assay results taken from ChEMBL document CHEMBL4145570, “Structures and Biological Evaluation of Monoterpenoid Glycosides from the Roots of Paeonia lactiflora” (J Nat Prod, 2018).
Activity calls are given as the source filed them. No cut-off for these calls is given here.

Legend:
RAW264.7 [1] = assay: Antiinflammatory activity in mouse RAW264.7 cells assessed as inhibition of LPS-induced NO production at 80 uM relative to control; format: functional
RAW264.7 [2] = assay: Antiinflammatory activity in mouse RAW264.7 cells assessed as inhibition of LPS-induced NO production at 60 uM relative to control; format: functional
RAW264.7 [3] = assay: Antiinflammatory activity in mouse RAW264.7 cells assessed as inhibition of LPS-induced NO production at 40 uM relative to control; format: functional
RAW264.7 [4] = assay: Antiinflammatory activity in mouse RAW264.7 cells assessed as inhibition of LPS-induced NO production at 20 uM relative to control; format: functional
RAW264.7 [5] = assay: Antiinflammatory activity in mouse RAW264.7 cells assessed as inhibition of LPS-induced NO production at 10 uM relative to control; format: functional
RAW264.7 [6] = assay: Antiinflammatory activity in mouse RAW264.7 cells assessed as inhibition of LPS-induced NO production; format: functional, cell-based
How it was run: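 NO release measured in LPS-stimulated RAW264.7 macrophages alongside an unstimulated control group; IC50 derived; dexamethasone as positive control.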

RAW264.7 [7] = assay: Cytotoxicity against mouse RAW264.7 cells up to 100 uM; format: cell-based
How it was run: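 Viability assessed in LPS-stimulated RAW264.7 macrophages during the NO-production assay, at concentrations up to 100 μM.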

HCT-8 = assay: Cytotoxicity against human HCT8 cells assessed as decrease in cell viability at 10 uM after 24 hrs by MTT assay; format: functional, cell-based
A2780 = assay: Cytotoxicity against human A2780 cells assessed as decrease in cell viability at 10 uM after 24 hrs by MTT assay; format: functional, cell-based
BGC-823 = assay: Cytotoxicity against human BGC823 cells assessed as decrease in cell viability at 10 uM after 24 hrs by MTT assay; format: functional, cell-based
Bel-7402 = assay: Cytotoxicity against human Bel7402 cells assessed as decrease in cell viability at 10 uM after 24 hrs by MTT assay; format: functional, cell-based
A549 = assay: Cytotoxicity against human A549 cells assessed as decrease in cell viability at 10 uM after 24 hrs by MTT assay; format: functional, cell-based
Peritoneal macrophage = assay: Inhibition of LPS-induced TNFalpha secretion in C57BL6J mouse peritoneal macrophages at 10 uM after 24 hrs; format: functional, cell-based
[8] = molecular target: T1, Tyrosine-protein phosphatase non-receptor type 1 (Homo sapiens) (UniProt P18031); assay: Inhibition of PTP1B (unknown origin) at 10 uM
T1 sequence (whole entry): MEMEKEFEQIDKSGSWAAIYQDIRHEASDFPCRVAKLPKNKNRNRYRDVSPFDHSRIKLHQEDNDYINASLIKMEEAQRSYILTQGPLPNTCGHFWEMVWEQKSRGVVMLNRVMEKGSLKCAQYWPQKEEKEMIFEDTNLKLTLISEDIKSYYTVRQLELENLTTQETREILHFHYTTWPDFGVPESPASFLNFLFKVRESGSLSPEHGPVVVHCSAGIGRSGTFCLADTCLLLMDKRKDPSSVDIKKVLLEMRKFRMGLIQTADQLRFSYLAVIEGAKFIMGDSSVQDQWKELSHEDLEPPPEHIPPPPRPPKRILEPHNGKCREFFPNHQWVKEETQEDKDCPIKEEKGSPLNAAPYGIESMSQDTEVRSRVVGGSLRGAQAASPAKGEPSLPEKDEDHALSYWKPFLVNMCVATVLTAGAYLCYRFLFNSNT

HepG2 = assay: Protection against acetaminophen-induced cell injury in human HepG2 cells at 10 uM after 24 hrs by MTT assay; format: functional, cell-based

Row | IC50 (RAW264.7 [6]) | inhibition [8] | Structure (SMILES) | inhibition at 80 µM (RAW264.7 [1]) | inhibition at 60 µM (RAW264.7 [2]) | inhibition at 40 µM (RAW264.7 [3]) | inhibition at 20 µM (RAW264.7 [4]) | inhibition at 10 µM (RAW264.7 [5]) | Activity (RAW264.7 [7]) | Activity (HCT-8) | Activity (A2780) | Activity (BGC-823) | Activity (Bel-7402) | Activity (A549) | inhibition (Peritoneal macrophage) | Activity (HepG2)
1 | > 100 µM | inactive | C=C[C@@](C)(O)CC/C=C(\C)C(=O)OC[C@H]1O[C@@H](O[C@]23CC4C2(COC(=O)c2ccccc2)[C@H]2O[C@]4(O)C[C@]3(C)O2)[C@H](O)[C@@H](O)[C@@H]1O | 41.3% | 38.1% | 28.1% | 22.6% | 9.85% | Non-Toxic | inactive | inactive | inactive | inactive | inactive | inactive | inactive
2 | > 100 µM | inactive | C[C@]1(C(=O)OC[C@H]2O[C@@H](O[C@]34CC5C3(COC(=O)c3ccccc3)[C@H]3O[C@]5(O)C[C@]4(C)O3)[C@H](O)[C@@H](O)[C@@H]2O)[C@@H]2CC[C@@H](CO)[C@H]1C2 | 40.7% | 39.5% | 22.1% | 20.9% | 19.7% | Non-Toxic | inactive | inactive | inactive | inactive | inactive | inactive | inactive
3 | 97.5 µM | inactive | CC(C)c1ccc(CO[C@@H]2O[C@H](CO[C@@H]3O[C@@H](C)[C@H](O)[C@@H](O)[C@H]3O)[C@@H](O)[C@H](O)[C@H]2O)cc1 | 52.4% | 38.7% | 31.1% | 23.6% | 22.2% | Non-Toxic | inactive | inactive | inactive | inactive | inactive | inactive | inactive
4 | > 100 µM | inactive | CC(C)=CCC/C(C)=C/C(=O)O[C@@H]1O[C@H](CO[C@@H]2O[C@@H](C)[C@H](O)[C@@H](O)[C@H]2O)[C@@H](O)[C@H](O)[C@H]1O | 41% | 33.4% | 29.2% | 21.4% | 21.4% | Non-Toxic | inactive | inactive | inactive | inactive | inactive | inactive | inactive
5 | > 100 µM | inactive | C[C@]1(C(=O)OC[C@H]2O[C@@H](O[C@]34CC5C3(COC(=O)c3ccccc3)[C@H]3O[C@]5(O)C[C@]4(C)O3)[C@H](O)[C@@H](O)[C@@H]2O)[C@@H]2CC[C@H](CO)[C@H]1C2 | 44.6% | 29.3% | 25.8% | 22.8% | 16.5% | Non-Toxic | inactive | inactive | inactive | inactive | inactive | inactive | inactive
6 | > 100 µM | inactive | CC1=CC(=O)[C@H]2C[C@]1(O[C@@H]1O[C@H](COC(=O)c3ccccc3)[C@@H](O)[C@H](O)[C@H]1O)C2(C)CO (stereo partly specified) | 45% | 31.9% | 18.3% | 16.2% | 12.8% | Non-Toxic | inactive | inactive | inactive | inactive | inactive | inactive | inactive
7 | > 100 µM | inactive | CC1(C)[C@@H]2C[C@H]1[C@@H](O)C[C@@H]2C(=O)OC[C@H]1O[C@@H](O[C@]23CC4C2(COC(=O)c2ccccc2)[C@H]2O[C@]4(O)C[C@]3(C)O2)[C@H](O)[C@@H](O)[C@@H]1O | 40.8% | 38.7% | 27.5% | 23.3% | 8.58% | Non-Toxic | inactive | inactive | inactive | inactive | inactive | inactive | inactive
8 | > 100 µM | inactive | CC12C(=O)O[C@@]3(C)C[C@@H](O)[C@H]1C[C@]23O[C@@H]1O[C@H](COC(=O)c2ccccc2)[C@@H](O)[C@H](O)[C@H]1O | 39.4% | 34.8% | 28.2% | 24.4% | 19.1% | Non-Toxic | inactive | inactive | inactive | inactive | inactive | inactive | inactive
9 | 60.1 µM | inactive | C[C@]12CC(=O)[C@H]3C[C@@]1(O[C@@H]1O[C@H](CO)[C@@H](O)[C@H](O)[C@H]1O)O[C@@H](O2)[C@H]3COC(=O)c1ccccc1 | 61% | 49.9% | 34.9% | 29.6% | 28% | Non-Toxic | inactive | inactive | inactive | inactive | inactive | inactive | inactive
10 | 8.3 µM | – | C[C@@H]1C[C@H]2[C@@H]3CCC4=CC(=O)C=C[C@]4(C)[C@@]3(F)[C@@H](O)C[C@]2(C)[C@@]1(O)C(=O)CO [DEXAMETHASONE] | – | – | – | – | – | – | – | – | – | – | – | – | –
11 | 64.8 µM | inactive | CC1=CC(=O)[C@H]2C[C@@]1(O[C@@H]1O[C@H](CO)[C@@H](O)[C@H](O)[C@H]1O)C2(C)COC(=O)c1ccccc1 (stereo partly specified) | 61.7% | 45.9% | 26% | 19.3% | 25.7% | Non-Toxic | inactive | inactive | inactive | inactive | inactive | inactive | inactive
